Measurements published in publication PMC3190987 (The Journal of Biological Chemistry, 2011).
Read-outs that look alike come from different tables or passages of the source.

T1: c-Jun (Homo sapiens, UniProt P05412, S292Y)
T1 sequence (P05412 with tags, fused parts or gaps S292Y): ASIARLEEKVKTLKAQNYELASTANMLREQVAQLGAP


Legend:
[1] = homodimer; cited from earlier work
[2] = system: c-Jun-DHFR2; test: Growth competition under PCA conditions; format: cell-based, Escherichia coli; details: M9 minimal media with trimethoprim and IPTG; A600 hourly, in duplicate
Outline: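 Split murine DHFR complementation in E. coli: library peptide fused to DHFR fragment 1, c-Jun to fragment 2, both lac-driven. Strains came from single colonies on PCA plates with sequence-verified plasmids. Growth rates were monitored under selection in M9 minimal medium with ampicillin, chloramphenicol, kanamycin, trimethoprim and IPTG (1 mM induction).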

[3] = biological target: T1, c-Jun; test: CD spectra of heterodimeric complexes with c-Jun; details: for θ222/θ208 (20 °C) / Fraction helical (fH): heterodimer with c-Jun; for θ222/θ208 (20 °C): CD, 150 μM total peptide, pH 7, 20 °C; for Fraction helical (fH): from θ222, 20 °C
Outline: (§1)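 CD spectra of homodimeric or c-Jun heterodimeric samples, 150 μM total peptide, 10 mM potassium phosphate, 100 mM KF, pH 7, 1-mm cell. Scans 300–190 nm at 20 °C (pre- and post-melt) and at −8 °C. Converted to molar residue ellipticity, giving θ222/θ208. Fraction helicity taken from θ222 with k = 2.4 and T = 293 K.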

[4] = CD spectra of peptides in isolation; format: physicochemical; details: for helicity in isolation: peptide in isolation, from θ222, 20 °C
Outline: as §1

[5] = biological target: T1, c-Jun; test: Isothermal titration calorimetry; format: binding; details: for ΔH / ΔGbind (ITC) / TΔS (ΔH − ΔG): ITC, 20 °C; for ΔH: pH 7, one-site model; for ΔGbind (ITC): calculated by Equation 4; for TΔS (ΔH − ΔG): calculated from ΔH and ΔGbind
Outline: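 VP-ITC at 20 °C in 10 mM potassium phosphate, 100 mM KF, pH 7. Syringe peptide at 175–250 μM was injected 25 × 5 μl into cell peptide at 10–40 μM; syringe and cell partners were also swapped. Each run was done at least twice. Isotherms fitted to a 1:1 one-site model for Kd and ΔH. ΔG calculated at 293.15 K; TΔS from ΔH and ΔG.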

[6] = Thermal melts followed by CD at 222 nm, homodimers; format: physicochemical; details: homodimer; CD 222 nm, 150 μM total peptide, pH 7
Outline: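 CD thermal denaturation at 222 nm, 150 μM total peptide, 10 mM potassium phosphate, 100 mM KF, pH 7. Started at −8 °C and stepped in 1 °C increments with a 30 s hold, signal averaged over 4 s per point. Tm obtained by least-squares fit to a two-state model (modified Gibbs-Helmholtz).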

[7] = biological target: T1, c-Jun; test: CD dimer exchange experiment; format: binding; details: CD spectra, total peptide 150 μM
Outline: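 Equilibrium mixing followed by CD in 10 mM potassium phosphate, 100 mM KF, pH 7. Spectra recorded for the c-Fos homodimer and for the test peptide–c-Jun heterodimer, each at 150 μM total peptide. Equal volumes of the two solutions were then mixed, keeping the final total peptide at 150 μM, and the spectrum was re-recorded.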

[8] = biological target: T1, c-Jun; details: heterodimer with c-Jun; cited from earlier work
[9] = biological target: c-Jun (37-residue leucine zipper peptide); test: CD thermal denaturation
[10] = biological target: c-Jun (37-residue leucine zipper peptide); test: ITC

Row | Molecule | affinity for c-Jun by E. coli growth rate [2] | θ222/θ208 (20 °C) [3] | Fraction helical (fH) [3] [%] | ΔH [5] [kcal/mol] | ΔGbind (ITC) [5] [kcal/mol] | TΔS (ΔH − ΔG) [5] [kcal/mol] | Kd [9] [nM] | Ka [10] [M⁻¹] | also measured
1 | ASIARLEEKVKTLKAQNYELASTANMLREQVAQLGAP [c-Jun] | – | – | – | – | – | – | – | – | Tm [1]: 24 °C
2 | ASLDELQAEIEQLEERNYALRKEIEDLQKQLEKLGAP [FosW] | much improved affinity over c-Fos | 1.0 | 35.8 | -10.6 ± 0.2 | -9.9 ± 0.1 | -0.7 ± 0.2 | – | – | helicity in isolation [4]: 43.7%
3 | ASLDELQREIEQLEELNYALQKEIEDLQKQGAP [4hFosW] | much improved affinity over c-Fos | 0.99 | 60.4 | -14.1 ± 0.2 | -8.8 ± 0.1 | -5.3 ± 0.2 | – | – | Tm [6]: 36 °C; magnitude of the CD peak at 222 nm ([3]; heterodimeric complex with c-Jun, 20 °C): approximately −112 millidegrees; gain in helicity of complex with c-Jun over c-Jun-FosW ([3]; measured helicity by CD): ~25%; specificity for c-Jun in the presence of c-Fos [7]: specific for c-Jun in the presence of c-Fos; gain in helicity in isolation relative to FosW [4]: ~7%; magnitude of the CD peak at 222 nm ([4]; homodimeric complex, 20 °C): approximately −87 millidegrees; ratio θ222/θ208 ([4]; peptide in isolation (homodimeric)): ~1.0; helicity in isolation [4]: 50.6%; loss of stability of complex with c-Jun relative to c-Jun-FosW ([5]; ITC free energy of binding): around 1 kcal/mol
4 | ASTDTLQAETDQLEDEKYALQTEIANLLKEKEKLGAP [c-Fos] | lower affinity interaction | 0.75 | 3.6 | -0.8 ± 0.4 | -6.1 ± 0.4 | 5.3 ± 0.5 | – | – | Tm [8]: 16 °C
5 | c-Fos (37-residue leucine zipper peptide) | – | – | – | – | – | – | 26600 | 38000 | –
6 | Ac-ASLDELQAEIEQLEERNYALRKEIEDLQKQLEKLGAP-NH2 [FosW] | – | – | – | – | – | – | 45 | 2.2e+07 | Tm [9]: 63 °C; dH [10]: -10.6 kcal/mol; stoichiometry N [10]: 0.65
7 | Ac-ASLDELQREIEQLEELNYALQKEIEDLQKQGAP-NH2 [4hFosW] | – | – | – | – | – | – | 487 | 2.1e+06 | Tm [9]: 49 °C; dH [10]: -14.1 kcal/mol; stoichiometry N [10]: 1.05
